Experimental data: publication PMC7050655 (ChemistryOpen, 2020)

Experiments:
[1] = target: human membrane bound IRAP overexpressed in HEK293 cells (Homo sapiens, UniProt Q9UIQ6); format: biochemical
Summary of the method: (§1)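 HEK293T suspension cells were grown in Freestyle medium (37 °C, 8 % CO2, shaken) and transfected with PEI (2 μg/10^6 cells). Plasmid per 10^6 cells was 1.1 μg for human IRAP and 0.7 μg for human APN. Cells were harvested at 48 h. Membranes were prepared as for CHO cells, stored at −80 °C, Dounce-homogenised and diluted in assay buffer. The set-up matched the CHO assay: 1 mM L-Leu-pNA, pH 7.4 Tris/NaCl/PMSF buffer, 405 nm absorbance.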

[2] = target: human aminopeptidase N overexpressed in HEK293 cells (Homo sapiens, UniProt P15144); format: biochemical; details: for specificity for IRAP over human APN: IRAP versus human APN; for pIC50: human aminopeptidase N overexpressed in HEK293 cells
Summary of the method: as §1

IRAP = target: T1, IRAP (Cricetulus griseus, UniProt A0A8C2M8D5); assay: Enzyme kinetics / competition studies with varied L-Leu-pNA substrate; format: biochemical; details: enzyme kinetics experiments
T1 sequence (A0A8C2M8D5 1-1025): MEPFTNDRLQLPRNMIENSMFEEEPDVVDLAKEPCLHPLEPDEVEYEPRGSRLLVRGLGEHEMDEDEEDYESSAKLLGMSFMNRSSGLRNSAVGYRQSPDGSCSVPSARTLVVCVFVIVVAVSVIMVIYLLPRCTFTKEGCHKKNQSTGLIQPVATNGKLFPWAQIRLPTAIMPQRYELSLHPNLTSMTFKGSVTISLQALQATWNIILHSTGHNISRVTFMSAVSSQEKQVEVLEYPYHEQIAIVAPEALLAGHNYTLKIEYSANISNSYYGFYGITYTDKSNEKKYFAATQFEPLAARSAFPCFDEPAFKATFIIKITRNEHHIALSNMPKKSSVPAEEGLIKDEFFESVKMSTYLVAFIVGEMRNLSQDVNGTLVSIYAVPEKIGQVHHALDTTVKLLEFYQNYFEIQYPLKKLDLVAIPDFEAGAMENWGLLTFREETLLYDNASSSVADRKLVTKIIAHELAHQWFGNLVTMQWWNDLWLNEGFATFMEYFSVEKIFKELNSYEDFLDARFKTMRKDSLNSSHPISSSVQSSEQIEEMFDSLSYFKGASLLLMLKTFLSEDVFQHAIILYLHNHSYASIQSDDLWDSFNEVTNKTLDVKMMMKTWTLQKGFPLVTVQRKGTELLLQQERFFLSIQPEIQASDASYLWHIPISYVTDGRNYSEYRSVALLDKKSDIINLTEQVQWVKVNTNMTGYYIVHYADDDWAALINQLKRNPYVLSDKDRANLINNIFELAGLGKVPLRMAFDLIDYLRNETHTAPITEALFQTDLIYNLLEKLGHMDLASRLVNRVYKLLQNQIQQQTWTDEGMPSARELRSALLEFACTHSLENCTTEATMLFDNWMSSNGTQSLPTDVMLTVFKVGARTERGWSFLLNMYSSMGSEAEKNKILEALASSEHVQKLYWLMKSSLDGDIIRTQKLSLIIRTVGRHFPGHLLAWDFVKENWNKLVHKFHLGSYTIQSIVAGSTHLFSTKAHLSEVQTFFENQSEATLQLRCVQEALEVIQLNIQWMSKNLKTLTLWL
Summary of the method: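 Inhibitor was serially diluted (39 nM–150 μM), with four technical replicates per substrate level. Absorbance at 405 nm was read every ten minutes. The 150 μM slope defined maximal inhibition and was subtracted. Rates were fitted to uncompetitive, competitive and non-competitive models and compared; per-concentration Michaelis-Menten fits were also made.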

[3] = Metabolic stability in human liver microsomes; format: in vitro ADME
Summary of the method: (§2)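 Part of an automated 96-well preclinical profiling panel with UPLC-MS/MS read-out. Values are mean and SD from three independent test occasions.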

[4] = Metabolic stability in rat hepatocytes; format: in vitro ADME; details: for hepatocyte CLint: Rat hep. Clint (rat hepatocytes intrinsic clearance), rat hepatocytes; for half-life: Rat hep. t 1/2, rat hepatocytes
Summary of the method: as §2

[5] = Human plasma protein binding; format: in vitro ADME; details: PPB (human protein plasma binding)
Summary of the method: (§3)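 Part of an automated 96-well profiling panel run in […], reporting fraction unbound and compound stability (% remaining after 18 h). Read-out by UPLC-MS/MS. Values are mean and SD from three independent test occasions.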

Human plasma stability = format: in vitro ADME; details: after 18 h incubation
Summary of the method: as §3

IRAP from CHO cells = target: T2, IRAP from CHO cells (Cricetulus griseus, UniProt A0A8C2M8D5); assay: IRAP inhibition, membrane preparations from CHO cells, L-Leu-pNA cleavage; format: biochemical, Chinese hamster
T2 sequence (A0A8C2M8D5 1-1025): T1 sequence (A0A8C2M8D5 1-1025)

human membrane bound IRAP overexpressed in HEK293 cells, sequence (Q9UIQ6 whole entry): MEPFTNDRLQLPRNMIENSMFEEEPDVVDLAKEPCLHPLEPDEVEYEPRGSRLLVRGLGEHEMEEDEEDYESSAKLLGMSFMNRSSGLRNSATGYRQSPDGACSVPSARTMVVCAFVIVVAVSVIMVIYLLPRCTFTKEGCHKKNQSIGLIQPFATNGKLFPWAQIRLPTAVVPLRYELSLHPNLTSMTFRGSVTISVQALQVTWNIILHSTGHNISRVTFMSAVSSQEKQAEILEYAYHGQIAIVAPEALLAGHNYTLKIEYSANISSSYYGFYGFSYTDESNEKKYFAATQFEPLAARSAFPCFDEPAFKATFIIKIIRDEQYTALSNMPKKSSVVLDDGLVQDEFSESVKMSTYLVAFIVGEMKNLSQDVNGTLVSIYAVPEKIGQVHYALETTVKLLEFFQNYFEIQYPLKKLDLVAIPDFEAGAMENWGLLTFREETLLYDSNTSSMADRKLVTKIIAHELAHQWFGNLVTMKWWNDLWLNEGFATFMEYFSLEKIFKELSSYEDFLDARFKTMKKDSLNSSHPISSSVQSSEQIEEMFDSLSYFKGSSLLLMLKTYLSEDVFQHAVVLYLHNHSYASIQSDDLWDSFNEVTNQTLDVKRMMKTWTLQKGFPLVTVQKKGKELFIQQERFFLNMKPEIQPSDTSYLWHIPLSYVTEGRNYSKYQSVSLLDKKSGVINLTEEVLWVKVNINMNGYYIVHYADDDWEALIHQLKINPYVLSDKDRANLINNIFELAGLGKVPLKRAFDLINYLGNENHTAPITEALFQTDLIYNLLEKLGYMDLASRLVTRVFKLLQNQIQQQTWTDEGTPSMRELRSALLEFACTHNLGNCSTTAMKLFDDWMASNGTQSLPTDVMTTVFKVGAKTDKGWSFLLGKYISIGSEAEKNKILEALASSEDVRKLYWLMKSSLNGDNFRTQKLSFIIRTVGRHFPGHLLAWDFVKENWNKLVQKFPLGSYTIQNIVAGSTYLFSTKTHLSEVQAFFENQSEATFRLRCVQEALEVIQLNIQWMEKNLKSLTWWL
human aminopeptidase N overexpressed in HEK293 cells, sequence (P15144 whole entry): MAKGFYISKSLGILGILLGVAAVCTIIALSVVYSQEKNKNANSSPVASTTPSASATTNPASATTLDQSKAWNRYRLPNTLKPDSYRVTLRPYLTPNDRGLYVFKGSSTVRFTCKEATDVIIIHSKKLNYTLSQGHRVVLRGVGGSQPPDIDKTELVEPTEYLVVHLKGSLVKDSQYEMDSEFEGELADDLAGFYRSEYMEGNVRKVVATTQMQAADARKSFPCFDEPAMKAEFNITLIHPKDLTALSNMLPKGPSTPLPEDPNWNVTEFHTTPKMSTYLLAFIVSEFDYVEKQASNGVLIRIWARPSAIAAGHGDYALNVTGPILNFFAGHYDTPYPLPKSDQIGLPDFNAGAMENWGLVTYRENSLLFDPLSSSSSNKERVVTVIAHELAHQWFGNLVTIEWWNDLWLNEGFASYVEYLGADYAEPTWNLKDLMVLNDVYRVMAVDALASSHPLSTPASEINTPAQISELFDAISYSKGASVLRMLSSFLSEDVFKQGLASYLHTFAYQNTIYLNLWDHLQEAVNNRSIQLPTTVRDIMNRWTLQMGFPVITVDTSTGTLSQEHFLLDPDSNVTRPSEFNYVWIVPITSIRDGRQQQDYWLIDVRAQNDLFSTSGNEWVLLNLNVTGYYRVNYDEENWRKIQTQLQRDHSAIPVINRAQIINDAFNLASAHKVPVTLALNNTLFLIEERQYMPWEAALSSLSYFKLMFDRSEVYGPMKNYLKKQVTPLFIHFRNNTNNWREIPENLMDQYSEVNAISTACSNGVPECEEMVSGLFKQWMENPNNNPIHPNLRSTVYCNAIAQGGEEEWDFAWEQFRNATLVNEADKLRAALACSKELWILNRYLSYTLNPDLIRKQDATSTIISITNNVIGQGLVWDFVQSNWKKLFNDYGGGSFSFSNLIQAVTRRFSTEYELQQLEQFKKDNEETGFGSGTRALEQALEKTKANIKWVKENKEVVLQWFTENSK

IC50 [1] | specificity for IRAP over human APN [2] | pIC50 [2] | mode of inhibition versus L-Leu-pNA (IRAP) | loss of activity on hIRAP compared to IRAP from CHO-cells ([1]; hIRAP versus CHO IRAP) | half-life [3] | microsomal CLint [3] | hepatocyte CLint [4] | half-life [4] | fraction unbound [5] | Plasma stab (human plasma stability) (Human plasma stability) | decrease of activity compared to compound 1 (IRAP from CHO cells) | SMILES
5.01 µM | specificity for IRAP over human APN | Inactive | uncompetitive inhibitor | – | – | – | – | – | – | – | – | CN1C(=O)C2(Nc3ccccc3C(=O)N2Cc2ccccc2)c2cc(Br)ccc21 (racemic) [Compound 32, 3′‐Benzyl‐5‐bromo‐1‐methyl‐1′H‐spiro[indoline‐3,2′‐quinazoline]‐2,4′(3′H)‐dione]
31.6 µM | specificity for IRAP over human APN | completely inactive | – | 10 to 15 fold | < 2.3 min | > 300 µL/min/mg | 114 ± 4 µL/min/1e6 cells | 6.1 ± 0.2 min | 0.098 ± 0.02 | 100±5 % compound remaining | – | Cc1ccc(N2C(=O)c3ccccc3NC23C(=O)N(C)c2ccc([N+](=O)[O-])cc23)cc1 (stereo not shown) [Compound 7, 1‐Methyl‐5‐nitro‐3′‐(p‐tolyl)‐1′H‐spiro[indoline‐3,2′‐quinazoline]‐2,4′(3′H)‐dione]
– | – | – | – | – | – | – | – | – | – | – | tenfold | COc1ccc2c(c1)C1(Nc3ccccc3C(=O)N1c1ccc(C)cc1)C(=O)N2C (stereo not shown) [Compound 9, 5‐Methoxy‐1‐methyl‐3′‐(p‐tolyl)‐1′H‐spiro[indoline‐3,2′‐quinazoline]‐2,4′(3′H)‐dione]
– | – | – | – | – | – | – | – | – | – | – | tenfold | Cc1ccc(N2C(=O)c3ccccc3NC23C(=O)N(C)c2ccc(C)cc23)cc1 (stereo not shown) [Compound 10, 1,5‐Dimethyl‐3′‐(p‐tolyl)‐1′H‐spiro[indoline‐3,2′‐quinazoline]‐2,4′(3′H)‐dione]
– | – | – | – | – | < 2.3 min | > 300 µL/min/mg | > 300 µL/min/1e6 cells | < 2.3 min | 0.0025 to 0.032 | 102±25 % compound remaining | – | CCc1ccccc1-c1ccc2c(c1)C1(Nc3ccccc3C(=O)N1c1ccc(C)cc1)C(=O)N2C (stereo not shown) [Compound 15, 5‐(2‐Ethylphenyl)‐1‐methyl‐3′‐(p‐tolyl)‐1′H‐spiro[indoline‐3,2′‐quinazoline]‐2,4′(3′H)‐dione]
31.6 µM | specificity for IRAP over human APN | Inactive | – | – | < 2.3 min | > 300 µL/min/mg | 84 ± 14 µL/min/1e6 cells | 8.5 ± 1.6 min | 0.055 ± 0.004 | 97±15 % compound remaining | – | CN1C(=O)C2(Nc3ccccc3C(=O)N2Cc2cccnc2)c2cc(Br)ccc21 (stereo not shown) [Compound 36, 5‐Bromo‐1‐methyl‐3′‐(pyridin‐3‐ylmethyl)‐1′H‐spiro[indoline‐3,2′‐quinazoline]‐2,4′(3′H)‐dione]
12.6 µM | specificity for IRAP over human APN | Inactive | – | – | < 2.3 min | > 300 µL/min/mg | 132 ± 39 µL/min/1e6 cells | 5.5 ± 1.4 min | 0.041 ± 0.008 | 98±3 % compound remaining | – | CN1C(=O)C2(Nc3ccccc3C(=O)N2Cc2ccco2)c2cc(Br)ccc21 (stereo not shown) [Compound 37, 5‐Bromo‐3′‐(furan‐2‐ylmethyl)‐1‐methyl‐1′H‐spiro[indoline‐3,2′‐quinazoline]‐2,4′(3′H)‐dione]
– | – | – | – | – | < 2.3 min | > 300 µL/min/mg | 248 ± 5 µL/min/1e6 cells | 2.8 ± 0.06 min | 0.019 ± 0.004 | 105±7 % compound remaining | – | CCCCN1C(=O)c2ccccc2NC12C(=O)N(C)c1ccc(Br)cc12 (stereo not shown) [Compound 38, 5‐Bromo‐3′‐butyl‐1‐methyl‐1′H‐spiro[indoline‐3,2′‐quinazoline]‐2,4′(3′H)‐dione]
50.1 µM | specificity for IRAP over human APN | Inactive | – | – | < 2.3 min | > 300 µL/min/mg | 91 ± 8 µL/min/1e6 cells | 7.6 ± 0.6 min | 0.14 ± 0.006 | 99±1 % compound remaining | – | COCCN1C(=O)c2ccccc2NC12C(=O)N(C)c1ccc(Br)cc12 (stereo not shown) [Compound 39, 5‐Bromo‐3′‐(2‐methoxyethyl)‐1‐methyl‐1′H‐spiro[indoline‐3,2′‐quinazoline]‐2,4′(3′H)‐dione]
39.8 µM | specificity for IRAP over human APN | Inactive | – | – | 8.6 ± 1 min | 81 ± 10 µL/min/mg | 136 ± 22 µL/min/1e6 cells | 5.2 ± 0.9 min | 0.4 ± 0.04 | 95±2 % compound remaining | – | CN(C)CCN1C(=O)c2ccccc2NC12C(=O)N(C)c1ccc(Br)cc12 (stereo not shown) [Compound 40, 5‐Bromo‐3′‐(2‐(dimethylamino)ethyl)‐1‐methyl‐1′H‐spiro[indoline‐3,2′‐quinazoline]‐2,4′(3′H)‐dione]
